Results from different studies.
Each line is one published result; the experiments were not run side by side.
CDK4: Cyclin-dependent kinase 4 (CDK4, Homo sapiens, UniProt P11802)
CDK4 with cyclin D1: Cyclin-dependent kinase 4, with cyclin D1 (CDK4, Homo sapiens, UniProt P11802)
CDK4 with cyclin D3: Cyclin-dependent kinase 4, with cyclin D3 (CDK4, Homo sapiens, UniProt P11802)

SMILES | target | test | setting | quantity | value
CCOCCn1cc(C(=O)Nc2ccc(-n3nc(-c4cccnc4)cc3C(F)(F)F)cn2)ccc1=O | CDK4 | cell-free assay, competition with immobilised ligand | 1 µM | remaining binding | 87%
COc1ccc(C(=O)[C@H]2Cc3c(cc([N+](=O)[O-])cc3[N+](=O)[O-])[C@@H](O)[C@@]23C(=O)Nc2ccccc23)cc1 | CDK4 | cell-free assay, inhibitor, TR-FRET | 1 µM | inhibition | 39.3%
Cc1sc(C(=O)NC2COC2)cc1-n1cc(NC(=O)Nc2c(F)cccc2Cl)cn1 | CDK4 with cyclin D1 | enzyme activity, inhibitor | 10 µM | remaining activity | 78%
COc1cc2c(cc1OC)-c1[nH]nc(Nc3cccc(F)c3)c1C2 | CDK4 with cyclin D3 | cell-free assay | 0.5 µM | remaining signal | 95.4%
COc1cccc(CNC(=O)c2nc3scc(COCc4ccc(C(=O)O)cc4)c3c(=O)[nH]2)c1 | CDK4 with cyclin D3 | cell-free assay, competition with immobilised ligand | 1 µM | remaining binding | 91.1%
O=C1NC(=O)c2cc(Nc3ccc(F)cc3)c(Nc3ccc(F)cc3)cc21 | CDK4 with cyclin D1 | cell-free assay | 0.5 µM | remaining signal | 101%
CN(c1nccc(-c2cnn3ncccc23)n1)C1CC1 | CDK4 with cyclin D1 | binding | 1 µM | remaining binding | 100%
O=C(Nc1cnn(-c2csc(C(=O)NC3COC3)c2)c1)Nc1ccccc1Cl | CDK4 with cyclin D3 | enzyme activity, inhibitor | 5 µM | remaining activity | 98.2%
C[C@H]1CCN(c2nccc(-c3cnn4ncccc34)n2)C1 | CDK4 with cyclin D1 | binding | 1 µM | remaining binding | 80%
CCN(CC)CCNC(=O)c1c(C)[nH]c(/C=C2\C(=O)Nc3ccc(F)cc32)c1C | CDK4 with cyclin D1 | cell-free assay | 0.5 µM | remaining signal | 81%
O=C(c1ccc(Br)cc1)[C@H]1Cc2c(cc([N+](=O)[O-])cc2[N+](=O)[O-])[C@@H](O)[C@@]12C(=O)Nc1ccccc12 | CDK4 | cell-free assay, inhibitor, TR-FRET | 1 µM | inhibition | 29.5%
CN1CCN(c2cnc3c(C4CCN(C(=O)c5ccc(OC(F)(F)F)cc5N)CC4)ncnc3c2)CC1 | CDK4 | cell-free assay, competition with immobilised ligand | 1 µM | remaining binding | 100%
CN(CCCC(F)(F)F)c1nccc(-c2cnn3ncccc23)n1 | CDK4 with cyclin D3 | binding | 1 µM | remaining binding | 100%
Cc1ccc(NC(=O)c2ccc(C)c(C(F)(F)F)c2)cc1C#Cc1nn(C2CCC(O)CC2)c2ncnc(N)c12 (stereo not drawn) | CDK4 with cyclin D3 | cell-free assay | 10 µM | remaining signal | 86%
O=C(Nc1cnc(Oc2ccc(F)cc2)nc1)N1CCc2ncccc2[C@@H]1c1ccc(F)cc1 | CDK4 with cyclin D1 | cell-free assay, competition with immobilised ligand | 1 µM | remaining binding | 100%
F[C@@H]1CCN(c2nccc(-c3cnn4ncccc34)n2)C1 | CDK4 with cyclin D1 | binding | 1 µM | remaining binding | 100%
O=C(c1ccc(Cl)c(Cl)c1)[C@H]1Cc2c(cc([N+](=O)[O-])cc2[N+](=O)[O-])[C@H](O)[C@]12C(=O)Nc1ccccc12 | CDK4 | cell-free assay, inhibitor, TR-FRET | 1 µM | inhibition | 18.5%
O=C(NCc1ncc(C(F)(F)F)cc1Cl)c1ccc2c(c1)C1(CCS(=O)(=O)CC1)[C@H](C1CC1)N2S(=O)(=O)c1ccc(F)cc1 | CDK4 with cyclin D3 | cell-free assay, competition with immobilised ligand | 1 µM | remaining binding | 88%
Cc1ccc(C(=O)NCc2ccsc2)cc1C#Cc1cn(C(C)C)c2ncnc(N)c12 | CDK4 with cyclin D3 | enzyme activity, inhibitor | 1 µM | activity vs control | 92%
CNC(=O)Nc1ccc2c(c1)[C@@]1(CC2)OC(=O)N(CC(=O)N(Cc2ccc(F)cc2)[C@@H](C)C(F)(F)F)C1=O | CDK4 | cell-free assay, competition with immobilised ligand | 1 µM | remaining binding | 73%

SMILES | target | test | setting | quantity | value
N#CCCc1ccc2c(c1)-c1[nH]c3ccc([N+](=O)[O-])cc3c1CC(=O)N2 | CDK4 with cyclin D1 | cell-free assay | 0.5 µM | remaining signal | 11.8%
Cc1c(NC(=O)c2cc(C(N)=O)nc3cc(F)ccc23)c(C(F)(F)F)nn1Cc1ccc(C#N)cc1 | CDK4 with cyclin D3 | cell-free assay, competition with immobilised ligand | 1 µM | remaining binding | 81%
CN(C)c1nccc(-c2cnn3ncccc23)n1 | CDK4 with cyclin D1 | binding | 1 µM | remaining binding | 100%
CC(C)(C)c1nc2c(s1)c1nc(N)ncc1c1ccc(NS(=O)(=O)c3c(F)cccc3F)c(F)c12 | CDK4 with cyclin D1 | enzyme activity, inhibitor, radiometric | 1 µM | remaining activity | 88%
N[C@H]1CCN(c2nccc(-c3cnn4ncccc34)n2)C1 | CDK4 with cyclin D1 | binding | 1 µM | remaining binding | 100%
O=C(O)[C@@H]1[C@@H](Cn2nnc3ccccc3c2=O)CC[C@H]1C(=O)c1ccc(OCCC2CCOCC2)cc1 | CDK4 with cyclin D3 | cell-free assay, competition with immobilised ligand | 1 µM | remaining binding | 83%
Nc1ncnc2occ(-c3ccc(NC(=O)Nc4cc(C(F)(F)F)ccc4F)cc3)c12 | CDK4 with cyclin D3 | cell-free assay, inhibitor | 20 µM | remaining signal | 51%
CN1CC(Oc2cnc(C#N)cc2-c2ccn3nc(NC(=O)C4CC4)cc3c2)C1 | CDK4 with cyclin D3 | enzyme activity, inhibitor | 1 µM | inhibition | -9%
O=C(c1ccccc1F)[C@H]1Cc2c(cc([N+](=O)[O-])cc2[N+](=O)[O-])[C@H](O)[C@]12C(=O)Nc1ccccc12 | CDK4 | cell-free assay, inhibitor, TR-FRET | 1 µM | inhibition | 29.3%
C[C@@H]1CCN(C(=O)CC#N)C[C@@H]1N(C)c1ncnc2[nH]ccc12 | CDK4 with cyclin D3 | cell-free assay, inhibitor | 0.5 µM | remaining signal | 99.9%
CC1CCCN1c1nccc(-c2cnn3ncccc23)n1 (stereo not drawn) | CDK4 with cyclin D1 | binding | 1 µM | remaining binding | 100%
CC(C)(O)[C@H]1CC[C@H](Nc2ccc3ncc(-c4cccc(C(F)(F)F)c4)n3n2)CC1 | CDK4 with cyclin D3 | enzyme activity, inhibitor | 1 µM | remaining activity | 106%
Oc1cccc(-c2nc(N3CCOCC3)c3oc4ncccc4c3n2)c1 | CDK4 with cyclin D3 | cell-free assay | 0.5 µM | remaining signal | 92.5%
CN(C)c1nccc(-c2cnc3ncccn23)n1 | CDK4 | binding | 1 µM | remaining binding | 71%
O=C(c1ccc(F)cc1)[C@H]1Cc2c(cc([N+](=O)[O-])cc2[N+](=O)[O-])[C@@H](O)[C@@]12C(=O)Nc1ccccc12 | CDK4 | cell-free assay, inhibitor, TR-FRET | 1 µM | inhibition | 48.2%
O=C1Nc2ccc(Cl)cc2C1=Cc1cc(Cl)c(O)c(Cl)c1 | CDK4 with cyclin D3 | cell-free assay | 0.5 µM | remaining signal | 94.8%
O=C(c1ccccc1)[C@H]1Cc2c(cc([N+](=O)[O-])cc2[N+](=O)[O-])[C@H](O)[C@]12C(=O)Nc1ccccc12 | CDK4 | cell-free assay, inhibitor, TR-FRET | 1 µM | inhibition | 30.8%
O=C(Nc1cnn(-c2csc(C(=O)NC3COC3)c2)c1)Nc1c(F)cccc1Cl | CDK4 with cyclin D1 | enzyme activity, inhibitor | 5 µM | remaining activity | 90.3%
COc1ccc(OC)c2c(=S)c3ccccc3[nH]c12 | CDK4 with cyclin D1 | cell-free assay | 0.5 µM | remaining signal | 93.5%
